According to ChEMBL document CHEMBL4152228, “Structural-based design, synthesis, and antitumor activity of novel alloxazine analogues with potential selective kinase inhibition” (Eur J Med Chem, 2018):

Tests used:
HCT-116 = assay: Antiproliferative activity against human HCT116 cells after 72 hrs by MTT assay; format: functional, cell-based; settings: HCT-116, 72 h
Outline: (§1)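 MTT viability assay. Cells grown in RPMI-1640 with 10% heat-inactivated FBS, L-glutamine and 1% penicillin/streptomycin, used within 20 passages. Seeded at 5×10^3 cells/well, left overnight at 37 °C, then exposed to final concentrations of 0.005–50 µM (0.1% DMSO) for up to 72 h. MTT added for 3 h, formazan dissolved in DMSO, absorbance read at 550 nm. IC50 derived relative to untreated controls.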

A2780 = assay: Antiproliferative activity against human A2780 cells after 72 hrs by MTT assay; format: functional, cell-based; settings: A2780, 72 h; outline: as §1
MCF7 [1] = assay: Antiproliferative activity against human MCF7 cells after 72 hrs by MTT assay; format: functional, cell-based; settings: MCF7, 72 h; outline: as §1
[2] = Antiproliferative activity against human WM793B cells after 72 hrs by MTT assay; format: functional, cell-based; outline: as §1
MCF7 [3] = assay: Induction of apoptosis in human MCF7 cells assessed as viable cells at 5 uM after 72 hrs by annexin V-FITC/propidium iodide staining-based flow cytometric method (reference value: 76%); format: functional; settings: MCF7, 72 h, read-out: Activity
MCF7 [4] = assay: Induction of apoptosis in human MCF7 cells assessed as late apoptotic cells at 10 uM after 72 hrs by annexin V-FITC/propidium iodide staining-based flow cytometric method (reference value: 2.6%); format: functional
MCF7 [5] = assay: Induction of apoptosis in human MCF7 cells assessed as late apoptotic cells at 5 uM after 72 hrs by annexin V-FITC/propidium iodide staining-based flow cytometric method (reference value: 2.6%); format: functional
K562 = assay: Antiproliferative activity against human K562 cells after 72 hrs by MTT assay; format: functional, cell-based; settings: K562, 72 h
MCF7 [6] = assay: Induction of apoptosis in human MCF7 cells assessed as viable cells at 10 uM after 72 hrs by annexin V-FITC/propidium iodide staining-based flow cytometric method (reference value: 76%); format: functional; settings: MCF7, 72 h, read-out: Activity
MCF7 [7] = assay: Induction of apoptosis in human MCF7 cells assessed as early apoptotic cells at 5 uM after 72 hrs by annexin V-FITC/propidium iodide staining-based flow cytometric method (reference value: 9%); format: functional
MCF7 [8] = assay: Induction of apoptosis in human MCF7 cells assessed as early apoptotic cells at 1 uM after 72 hrs by annexin V-FITC/propidium iodide staining-based flow cytometric method (reference value: 9%); format: functional
MCF7 [9] = assay: Induction of apoptosis in human MCF7 cells assessed as necrotic cells at 5 uM after 72 hrs by annexin V-FITC/propidium iodide staining-based flow cytometric method (reference value: 12.6%); format: functional
MCF7 [10] = assay: Induction of apoptosis in human MCF7 cells assessed as early apoptotic cells at 10 uM after 72 hrs by annexin V-FITC/propidium iodide staining-based flow cytometric method (reference value: 9%); format: functional
MCF7 [11] = assay: Induction of apoptosis in human MCF7 cells assessed as necrotic cells at 10 uM after 72 hrs by annexin V-FITC/propidium iodide staining-based flow cytometric method (reference value: 12.6%); format: functional
MCF7 [12] = assay: Induction of apoptosis in human MCF7 cells assessed as late apoptotic cells at 1 uM after 72 hrs by annexin V-FITC/propidium iodide staining-based flow cytometric method (reference value: 2.6%); format: functional
MCF7 [13] = assay: Induction of apoptosis in human MCF7 cells assessed as viable cells at 1 uM after 72 hrs by annexin V-FITC/propidium iodide staining-based flow cytometric method (reference value: 76%); format: functional; settings: MCF7, 72 h, read-out: Activity
MCF7 [14] = assay: Induction of apoptosis in human MCF7 cells assessed as necrotic cells at 1 uM after 72 hrs by annexin V-FITC/propidium iodide staining-based flow cytometric method (reference value: 12.6%); format: functional
MCF7 [15] = assay: Induction of apoptosis in human MCF7 cells assessed as increase of early apoptotic cells after 72 hrs by annexin V-FITC/propidium iodide staining-based flow cytometric method; format: functional, cell-based
Outline: (§2)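 MCF-7 cells treated 72 h at final 1, 5, 10 µM, then annexin V-FITC/PI stained in pH 7.4 HEPES binding buffer and analysed by flow cytometry. Early or late apoptotic cell fraction expressed as percent change versus vehicle control: (sample − control)/control × 100. Triplicates.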

MCF7 [16] = assay: Induction of apoptosis in human MCF7 cells assessed as increase of early apoptotic cells at 1 to 10 uM after 72 hrs by annexin V-FITC/propidium iodide staining-based flow cytometric method relative to control; format: functional; outline: as §2
[17] = molecular target: Cyclin-dependent kinase 16 (Homo sapiens) (UniProt Q00536); assay: Inhibition of CDK16 (unknown origin) at 10 uM by [33P]-ATP radiometric assay
Chain of Cyclin-dependent kinase 16 (Homo sapiens) (Q00536 whole entry): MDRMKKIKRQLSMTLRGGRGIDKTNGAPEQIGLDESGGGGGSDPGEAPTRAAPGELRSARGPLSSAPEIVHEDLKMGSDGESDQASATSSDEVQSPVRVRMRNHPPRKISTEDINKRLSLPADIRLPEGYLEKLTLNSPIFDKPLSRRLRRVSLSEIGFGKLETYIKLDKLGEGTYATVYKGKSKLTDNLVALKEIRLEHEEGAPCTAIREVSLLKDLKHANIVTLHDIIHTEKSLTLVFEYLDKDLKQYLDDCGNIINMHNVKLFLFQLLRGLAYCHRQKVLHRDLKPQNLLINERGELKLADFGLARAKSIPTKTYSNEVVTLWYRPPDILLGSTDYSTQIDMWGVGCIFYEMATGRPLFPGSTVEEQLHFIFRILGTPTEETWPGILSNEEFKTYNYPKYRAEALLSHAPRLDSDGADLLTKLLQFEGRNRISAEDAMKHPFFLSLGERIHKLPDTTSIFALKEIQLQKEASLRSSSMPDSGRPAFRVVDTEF
Outline: (§3)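 Radiometric kinase profiling: purified recombinant kinase (~10–50 nM final) with substrate, assay buffer and compound at 10 µM (control 10% DMSO). Started with 33P-ATP (50 µM stock, 0.8 µCi), run 30 min at ambient temperature, then spotted onto P81 phosphocellulose and washed in 1% phosphoric acid. Scintillation counted, no-substrate blank subtracted, single measurement, result given as % change versus control.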

[18] = molecular target: Epidermal growth factor receptor (Homo sapiens) (UniProt P00533); assay: Inhibition of EGFR (unknown origin) at 10 uM by [33P]-ATP radiometric assay; outline: as §3
Chain of Epidermal growth factor receptor (Homo sapiens) (P00533 whole entry): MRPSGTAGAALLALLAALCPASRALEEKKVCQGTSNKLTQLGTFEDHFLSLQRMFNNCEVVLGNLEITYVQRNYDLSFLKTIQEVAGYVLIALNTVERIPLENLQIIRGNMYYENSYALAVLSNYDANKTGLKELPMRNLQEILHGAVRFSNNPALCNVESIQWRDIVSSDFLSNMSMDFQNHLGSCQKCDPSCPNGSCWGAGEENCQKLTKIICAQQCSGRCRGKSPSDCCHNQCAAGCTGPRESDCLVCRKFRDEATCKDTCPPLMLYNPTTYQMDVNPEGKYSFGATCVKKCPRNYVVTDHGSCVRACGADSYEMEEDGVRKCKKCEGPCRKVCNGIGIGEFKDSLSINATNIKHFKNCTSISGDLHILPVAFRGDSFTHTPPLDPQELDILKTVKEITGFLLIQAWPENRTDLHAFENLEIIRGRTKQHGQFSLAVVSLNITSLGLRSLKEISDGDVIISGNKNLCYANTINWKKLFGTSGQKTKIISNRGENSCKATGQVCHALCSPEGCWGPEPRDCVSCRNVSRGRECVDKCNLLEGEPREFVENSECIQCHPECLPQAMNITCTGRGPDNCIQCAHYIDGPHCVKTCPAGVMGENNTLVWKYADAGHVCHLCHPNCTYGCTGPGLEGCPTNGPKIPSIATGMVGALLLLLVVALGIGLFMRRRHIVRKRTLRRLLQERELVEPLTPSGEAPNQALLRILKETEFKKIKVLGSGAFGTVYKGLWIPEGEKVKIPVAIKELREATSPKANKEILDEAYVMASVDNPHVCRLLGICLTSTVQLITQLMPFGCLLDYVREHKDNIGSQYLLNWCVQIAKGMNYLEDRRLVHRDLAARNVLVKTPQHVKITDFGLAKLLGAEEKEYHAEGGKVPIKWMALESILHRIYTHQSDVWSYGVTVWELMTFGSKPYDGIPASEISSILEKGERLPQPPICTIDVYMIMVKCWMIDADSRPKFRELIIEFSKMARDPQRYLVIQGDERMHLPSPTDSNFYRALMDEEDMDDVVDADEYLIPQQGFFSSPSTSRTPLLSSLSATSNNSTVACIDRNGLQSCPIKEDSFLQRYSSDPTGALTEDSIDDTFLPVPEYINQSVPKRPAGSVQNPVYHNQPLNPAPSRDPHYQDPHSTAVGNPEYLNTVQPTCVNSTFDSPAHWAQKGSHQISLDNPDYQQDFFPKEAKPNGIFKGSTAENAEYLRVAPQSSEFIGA

[19] = molecular target: Hepatocyte growth factor receptor (Homo sapiens) (UniProt P08581); assay: Inhibition of MET (unknown origin) at 10 uM by [33P]-ATP radiometric assay; outline: as §3
Chain of Hepatocyte growth factor receptor (Homo sapiens) (P08581 whole entry): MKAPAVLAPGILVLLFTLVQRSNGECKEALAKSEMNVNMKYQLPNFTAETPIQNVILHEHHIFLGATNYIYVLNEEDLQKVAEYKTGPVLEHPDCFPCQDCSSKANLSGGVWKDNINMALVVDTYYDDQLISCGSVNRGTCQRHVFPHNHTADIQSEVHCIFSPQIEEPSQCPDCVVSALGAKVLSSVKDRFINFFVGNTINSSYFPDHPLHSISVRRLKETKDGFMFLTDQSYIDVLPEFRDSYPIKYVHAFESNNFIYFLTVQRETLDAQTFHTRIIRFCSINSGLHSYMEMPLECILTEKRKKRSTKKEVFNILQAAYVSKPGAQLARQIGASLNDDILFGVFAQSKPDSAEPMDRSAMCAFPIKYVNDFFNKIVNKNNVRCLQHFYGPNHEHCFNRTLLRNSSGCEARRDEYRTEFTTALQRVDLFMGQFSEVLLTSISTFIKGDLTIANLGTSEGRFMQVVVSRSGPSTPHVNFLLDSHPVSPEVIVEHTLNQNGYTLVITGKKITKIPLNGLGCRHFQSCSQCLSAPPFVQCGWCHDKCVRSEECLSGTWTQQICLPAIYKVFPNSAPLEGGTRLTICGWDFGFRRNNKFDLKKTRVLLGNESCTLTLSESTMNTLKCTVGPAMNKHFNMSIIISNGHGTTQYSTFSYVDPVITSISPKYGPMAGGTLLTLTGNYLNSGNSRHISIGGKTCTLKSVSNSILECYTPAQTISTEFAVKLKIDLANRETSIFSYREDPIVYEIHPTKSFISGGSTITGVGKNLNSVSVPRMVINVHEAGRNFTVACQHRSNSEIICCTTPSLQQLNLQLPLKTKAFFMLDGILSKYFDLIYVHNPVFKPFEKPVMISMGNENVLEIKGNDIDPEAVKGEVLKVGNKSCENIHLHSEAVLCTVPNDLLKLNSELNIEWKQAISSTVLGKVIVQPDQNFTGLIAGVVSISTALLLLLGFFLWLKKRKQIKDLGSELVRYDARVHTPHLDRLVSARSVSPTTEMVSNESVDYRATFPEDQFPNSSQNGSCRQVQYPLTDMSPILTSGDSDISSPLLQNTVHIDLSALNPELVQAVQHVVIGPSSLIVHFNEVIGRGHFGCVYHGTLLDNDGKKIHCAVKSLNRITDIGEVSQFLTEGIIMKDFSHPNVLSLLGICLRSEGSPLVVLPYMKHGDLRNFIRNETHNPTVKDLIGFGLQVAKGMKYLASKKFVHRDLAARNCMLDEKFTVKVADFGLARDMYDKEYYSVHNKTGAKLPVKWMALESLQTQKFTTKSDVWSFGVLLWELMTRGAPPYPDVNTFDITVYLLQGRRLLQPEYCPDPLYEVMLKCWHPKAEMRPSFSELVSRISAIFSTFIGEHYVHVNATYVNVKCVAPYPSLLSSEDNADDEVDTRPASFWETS

[20] = molecular target: Fibroblast growth factor receptor 1 (Homo sapiens) (UniProt P11362); assay: Inhibition of FGFR1 (unknown origin) at 10 uM by [33P]-ATP radiometric assay; outline: as §3
[21] = molecular target: Receptor tyrosine-protein kinase erbB-2 (Homo sapiens) (UniProt P04626); assay: Inhibition of HER2 (unknown origin) at 10 uM by [33P]-ATP radiometric assay; outline: as §3
[22] = molecular target: Protein kinase C beta type (Homo sapiens) (UniProt P05771); assay: Inhibition of PCK-beta2 (unknown origin) at 10 uM by [33P]-ATP radiometric assay; outline: as §3
Chain of Protein kinase C beta type (Homo sapiens) (P05771 2-671 limits assumed): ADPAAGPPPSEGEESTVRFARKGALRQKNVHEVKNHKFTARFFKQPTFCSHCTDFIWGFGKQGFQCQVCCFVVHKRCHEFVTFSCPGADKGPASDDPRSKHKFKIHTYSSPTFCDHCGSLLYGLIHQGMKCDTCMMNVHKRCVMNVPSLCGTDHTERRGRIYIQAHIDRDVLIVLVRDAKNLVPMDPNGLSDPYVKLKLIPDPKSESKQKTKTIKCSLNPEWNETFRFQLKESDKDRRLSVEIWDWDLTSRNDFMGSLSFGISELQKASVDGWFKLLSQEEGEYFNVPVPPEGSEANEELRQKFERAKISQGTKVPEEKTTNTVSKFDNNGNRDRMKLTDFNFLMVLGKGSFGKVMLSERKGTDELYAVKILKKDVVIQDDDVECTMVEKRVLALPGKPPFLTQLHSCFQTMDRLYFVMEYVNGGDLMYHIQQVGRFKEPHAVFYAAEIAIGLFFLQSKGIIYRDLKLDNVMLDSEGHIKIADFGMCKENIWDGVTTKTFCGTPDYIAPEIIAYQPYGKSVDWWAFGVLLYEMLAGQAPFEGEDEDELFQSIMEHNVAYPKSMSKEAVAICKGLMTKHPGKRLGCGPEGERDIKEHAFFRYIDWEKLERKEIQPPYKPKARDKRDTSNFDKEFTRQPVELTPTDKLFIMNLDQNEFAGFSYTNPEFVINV

[23] = molecular target: Mitogen-activated protein kinase 8 (Homo sapiens) (UniProt P45983); assay: Inhibition of JNK1 (unknown origin) at 10 uM by [33P]-ATP radiometric assay; outline: as §3
[24] = molecular target: Calcium/calmodulin-dependent protein kinase type 1 (Homo sapiens) (UniProt Q14012); assay: Inhibition of CAMK1 (unknown origin) at 10 uM by [33P]-ATP radiometric assay; outline: as §3
Chain of Calcium/calmodulin-dependent protein kinase type 1 (Homo sapiens) (Q14012 whole entry, looked up): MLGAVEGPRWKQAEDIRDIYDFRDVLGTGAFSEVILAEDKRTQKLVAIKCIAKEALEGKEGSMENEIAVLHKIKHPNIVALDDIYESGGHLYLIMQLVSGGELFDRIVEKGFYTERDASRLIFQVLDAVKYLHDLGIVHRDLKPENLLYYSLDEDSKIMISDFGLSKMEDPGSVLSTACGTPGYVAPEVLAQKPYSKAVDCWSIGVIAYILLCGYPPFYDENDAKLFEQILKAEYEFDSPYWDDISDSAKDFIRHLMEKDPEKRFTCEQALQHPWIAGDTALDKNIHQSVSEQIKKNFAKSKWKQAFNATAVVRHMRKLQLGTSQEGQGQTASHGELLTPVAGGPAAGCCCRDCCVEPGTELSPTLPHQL

[25] = molecular target: Calcium/calmodulin-dependent protein kinase type II subunit alpha (Homo sapiens) (UniProt Q9UQM7); assay: Inhibition of CAMK2-alpha (unknown origin) at 10 uM by [33P]-ATP radiometric assay; outline: as §3
Chain of Calcium/calmodulin-dependent protein kinase type II subunit alpha (Homo sapiens) (Q9UQM7 whole entry): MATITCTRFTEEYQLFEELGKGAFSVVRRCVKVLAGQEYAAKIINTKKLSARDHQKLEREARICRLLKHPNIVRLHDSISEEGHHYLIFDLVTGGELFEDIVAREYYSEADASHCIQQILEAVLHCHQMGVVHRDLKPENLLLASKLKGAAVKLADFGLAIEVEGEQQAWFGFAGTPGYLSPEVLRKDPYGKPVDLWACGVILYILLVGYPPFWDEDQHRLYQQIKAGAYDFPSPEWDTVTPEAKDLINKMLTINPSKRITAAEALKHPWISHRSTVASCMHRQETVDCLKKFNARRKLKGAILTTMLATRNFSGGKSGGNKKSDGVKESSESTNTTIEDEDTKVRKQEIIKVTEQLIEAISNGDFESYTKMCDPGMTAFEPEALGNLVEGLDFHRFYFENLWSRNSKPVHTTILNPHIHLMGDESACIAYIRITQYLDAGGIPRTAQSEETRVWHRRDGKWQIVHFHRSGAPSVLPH

[26] = molecular target: Mast/stem cell growth factor receptor Kit (Homo sapiens) (UniProt P10721); assay: Inhibition of c-KIT (unknown origin) at 10 uM by [33P]-ATP radiometric assay
Outline: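 Radiometric kinase profiling: purified recombinant kinase (~10–50 nM final) with substrate, assay buffer and compound at 10 µM (control 10% DMSO). Started with 33P-ATP (50 µM stock, 0.8 µCi), run 30 min at ambient temperature, then spotted onto P81 phosphocellulose and washed in 1% phosphoric acid.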

[27] = molecular target: Mitogen-activated protein kinase 3 (Homo sapiens) (UniProt P27361); assay: Inhibition of ERK1 (unknown origin) at 10 uM by [33P]-ATP radiometric assay; outline: as §3
Chain of Mitogen-activated protein kinase 3 (Homo sapiens) (P27361 whole entry, canonical isoform): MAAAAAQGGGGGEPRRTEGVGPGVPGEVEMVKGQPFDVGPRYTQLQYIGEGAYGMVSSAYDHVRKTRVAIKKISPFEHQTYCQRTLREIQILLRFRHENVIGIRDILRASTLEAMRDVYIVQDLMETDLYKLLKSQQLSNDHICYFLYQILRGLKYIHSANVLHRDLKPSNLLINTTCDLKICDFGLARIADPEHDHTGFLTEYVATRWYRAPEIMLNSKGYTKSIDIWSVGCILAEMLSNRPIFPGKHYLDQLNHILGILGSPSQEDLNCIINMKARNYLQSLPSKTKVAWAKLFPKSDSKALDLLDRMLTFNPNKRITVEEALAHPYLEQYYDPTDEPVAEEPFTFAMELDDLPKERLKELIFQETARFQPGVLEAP

[28] = molecular target: Casein kinase I isoform alpha (Homo sapiens) (UniProt P48729); assay: Inhibition of CK1alpha1 (unknown origin) at 10 uM by [33P]-ATP radiometric assay; outline: as §3
[29] = molecular target: Activin receptor type-2A (Homo sapiens) (UniProt P27037); assay: Inhibition of ACVR2A (unknown origin) at 10 uM by [33P]-ATP radiometric assay; outline: as §3
[30] = molecular target: Vascular endothelial growth factor receptor 1 (Homo sapiens) (UniProt P17948); assay: Inhibition of FLT1 (unknown origin) at 10 uM by [33P]-ATP radiometric assay; outline: as §3
MCF7 [31] = assay: Induction of apoptosis in human MCF7 cells assessed as increase of late apoptotic cells at 10 uM after 72 hrs by annexin V-FITC/propidium iodide staining-based flow cytometric method relative to control; format: functional; outline: as §2

SMILES	IC50 (HCT-116) [µM]	IC50 (A2780) [µM]	IC50 (MCF7 [1]) [µM]	IC50 (K562) [µM]	inhibition [17] [%]	inhibition [18] [%]	inhibition [19] [%]	inhibition [20] [%]	inhibition [22] [%]	inhibition [24] [%]	inhibition [25] [%]	inhibition [27] [%]	IC50 [2] [µM]	also measured
COc1ccc2nc3nc(NCc4ccc(CN(C)C)cc4)[nH]c(=O)c3nc2c1	1.3	0.7	0.55	> 50	–	–	–	–	–	–	–	–	> 50	viability at 5 µM (MCF7 [3]): 67.4%; Activity (MCF7 [4]): 12%; Activity (MCF7 [5]): 7.9%; viability at 10 µM (MCF7 [6]): 60%; Activity (MCF7 [7]): 17%; Activity (MCF7 [8]): 11.7%; Activity (MCF7 [9]): 7.7%; Activity (MCF7 [10]): 22.1%; Activity (MCF7 [11]): 5.9%; Activity (MCF7 [12]): 4.8%; viability at 1 µM (MCF7 [13]): 67.3%; Activity (MCF7 [14]): 16.2%; Activity (MCF7 [15]): Dose-dependent effect; fold change (FC) (MCF7 [16]): 2
Cc1ccc2nc3nc(NCCO)[nH]c(=O)c3cc2c1	–	–	0.17	–	–	–	–	–	–	–	–	–	–	–
Cc1ccc2nc3nc(NCc4ccc(CN5CCN(C)CC5)cc4)[nH]c(=O)c3cc2c1	0.82	0.32	0.53	13.5	-1	12	18	50	3	18	0	5	10.5	inhibition [21]: 4%; inhibition [23]: -4%; inhibition [26]: 36%
COc1ccc(CCN2CCC(Nc3nc4nc5ccc(C)cc5nc4c(=O)[nH]3)CC2)cc1	0.17	0.2	0.16	> 50	18	-2	7	1	7	19	4	8	> 50	inhibition [30]: -5%; viability at 5 µM (MCF7 [3]): 64.1%; Activity (MCF7 [4]): 30%; Activity (MCF7 [5]): 14.1%; inhibition [28]: 9%; inhibition [23]: 10%; viability at 10 µM (MCF7 [6]): 44.6%; Activity (MCF7 [7]): 18%; Activity (MCF7 [8]): 12.4%; Activity (MCF7 [9]): 3.6%; fold change (FC) (MCF7 [31]): 12; Activity (MCF7 [10]): 20.7%; Activity (MCF7 [11]): 4.8%; Activity (MCF7 [12]): 13.3%; inhibition [26]: -7%; viability at 1 µM (MCF7 [13]): 66.7%; inhibition [29]: -5%; Activity (MCF7 [14]): 7.6%; Activity (MCF7 [15]): Dose-dependent effect; fold change (FC) (MCF7 [16]): 2
COc1ccc(CCN2CCC(Nc3nc4nc5ccc(OC)cc5nc4c(=O)[nH]3)CC2)cc1	0.93	0.9	0.8	17.3	–	–	–	–	–	–	–	–	33.1	–

More lines, main results first:

IC50 (HCT-116) [µM]	IC50 (A2780) [µM]	IC50 (MCF7 [1]) [µM]	IC50 (K562) [µM]	inhibition [17] [%]	inhibition [18] [%]	inhibition [19] [%]	inhibition [20] [%]	inhibition [22] [%]	inhibition [24] [%]	inhibition [25] [%]	inhibition [27] [%]	SMILES	IC50 [2] [µM]	also measured
10.1	10.4	6.8	–	–	–	–	–	–	–	–	–	CS(=O)(=O)CCNCc1ccc(-c2ccc3ncnc(Nc4ccc(OCc5cccc(F)c5)c(Cl)c4)c3c2)o1 [LAPATINIB]	–	–
19.7	8.9	7.12	3.43	10	9	10	1	10	10	1	-2	Cc1ccc(NC(=O)c2ccc(CN3CCN(C)CC3)cc2)cc1Nc1nccc(-c2cccnc2)n1 [IMATINIB]	–	inhibition [28]: 11%; inhibition [29]: -2%
